Assay results from different studies.
Each line is one published result; the experiments were not run side by side. ≈ marks a conversion by molar mass, not a printed value.

SMILES	organism	assay	system	conditions	endpoint	value
O=C(Nc1ccc(Cl)cc1)c1ccc(COC(Cn2ccnc2)c2ccc(Cl)cc2Cl)cc1 (stereo not drawn)	Nakaseomyces glabratus	microbial growth, broth dilution			MIC80	0.125 µg/mL (≈ 0.25 µM)
C[C@@H]1[C@H](O)[C@@H](C)/C=C/C=C/C=C/C=C/C=C/C=C/C=C/[C@H](O[C@@H]2O[C@H](C)[C@@H](O)[C@H](N)[C@@H]2O)C[C@@H]2O[C@](O)(C[C@@H](O)C[C@@H](O)[C@H](O)CC[C@@H](O)C[C@@H](O)CC(=O)O[C@H]1C)C[C@H](O)[C@H]2C(=O)O	Cryptococcus neoformans	microbial growth, broth dilution	H99	48 h	MIC	0.5 µg/mL (≈ 0.541 µM)
O=C(Nc1ccc2ccccc2c1)c1ccc(COC(Cn2ccnc2)c2ccc(Cl)cc2Cl)cc1 (stereo not drawn)	Nakaseomyces glabratus	microbial growth, broth dilution			MIC80	64 µg/mL (≈ 124 µM)
CC1(C)S[C@@H]2[C@H](NC(=O)[C@H](N)c3ccccc3)C(=O)N2[C@H]1C(=O)O	Bacillus subtilis	microbial growth			MIC	2 µg/mL (≈ 5.72 µM)
O=C(O)c1cn(C2CC2)c2cc(N3CCNCC3)c(F)cc2c1=O	Bacillus subtilis	microbial growth, well diffusion	ATCC6051	100 µg/mL	inhibition zone	30 mm
CC(=O)N1CCN(c2ccc(OCC3COC(Cn4ccnc4)(c4ccc(Cl)cc4Cl)O3)cc2)CC1 (stereo not drawn)	Nakaseomyces glabratus	microbial growth, broth dilution	ATCC15126	48 h	MIC	8 µg/mL (≈ 15.1 µM)
O=C(Nc1ccc2[nH]ccc2c1)c1ccc(COC(Cn2ccnc2)c2ccc(Cl)cc2Cl)cc1 (stereo not drawn)	Nakaseomyces glabratus	microbial growth, broth dilution			MIC80	128 µg/mL (≈ 253 µM)
C#CCOC(=O)ON=C1C=CC(=C(C#N)c2ccccc2)C=C1	Nakaseomyces glabratus	microbial growth, broth dilution	ATCC15126	48 h	MIC	16 µg/mL (≈ 52.6 µM)
C/C(=N/NC(=O)c1cn(-c2ccccc2)nc1-c1ccc(F)cc1)c1c(O)cc(C)oc1=O	Bacillus subtilis	microbial growth			MIC	70 µg/mL (≈ 157 µM)
CC(=O)ON=C1C=CC(=C(C#N)c2ccccc2)C=C1	Nakaseomyces glabratus	microbial killing, broth dilution	ATCC15126	48 h	MFC	16 µg/mL (≈ 60.5 µM)
O=C(Nc1cccc(Br)c1)c1ccc(COC(Cn2ccnc2)c2ccc(Cl)cc2Cl)cc1 (stereo not drawn)	Nakaseomyces glabratus	microbial growth, broth dilution			MIC80	0.125 µg/mL (≈ 0.229 µM)
C#CCON=C1C=CC(=C(C#N)c2ccccc2)C=C1	Nakaseomyces glabratus	microbial killing, broth dilution	ATCC15126	48 h	MFC	32 µg/mL (≈ 123 µM)
C/C(=N/NC(=O)c1cn(-c2ccccc2)nc1-c1ccccc1)c1c(O)cc(C)oc1=O	Bacillus subtilis	microbial growth			MIC	50 µg/mL (≈ 117 µM)
C=CC(=O)ON=C1C=CC(=C(C#N)c2ccccc2)C=C1	Nakaseomyces glabratus	microbial killing, broth dilution	ATCC15126	48 h	MFC	16 µg/mL (≈ 57.9 µM)
[H]/N=C(/N)N[C@H]1[C@H](O)[C@@H](O)[C@H](O[C@@H]2O[C@@H](C)[C@](O)(C=O)[C@H]2O[C@@H]2O[C@@H](CO)[C@H](O)[C@@H](O)[C@@H]2NC)[C@@H](N/C(N)=N\[H])[C@@H]1O	Bacillus subtilis	microbial growth, well diffusion	MTCC121	1000 µg/mL, 18 h	inhibition zone	24 mm
